Data reported in ChEMBL document CHEMBL1287651, “Synthesis and in vitro antibacterial activity of fluoroquinolone derivatives containing 3-(N'-alkoxycarbamimidoyl)-4-(alkoxyimino) pyrrolidines” (2010).
In brackets after ≈: the same amount, converted by molar mass.

Experiments:
Assay type in all cases: functional
Klebsiella pneumoniae [1] = assay: Antibacterial activity against Klebsiella pneumoniae 09-21 after 18 to 24 hrs by twofold serial dilution method
How it was run: (§1)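 MIC determined by the standard twofold serial dilution method on agar media, screening against Gram-positive and Gram-negative strains. Levofloxacin and gemifloxacin were run alongside as reference drugs.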

Pseudomonas aeruginosa [2] = assay: Antibacterial activity against Pseudomonas aeruginosa ATCC 27853 after 18 to 24 hrs by twofold serial dilution method; how it was run: as §1
Pseudomonas aeruginosa [3] = assay: Antibacterial activity against Pseudomonas aeruginosa 09-35 after 18 to 24 hrs by twofold serial dilution method; how it was run: as §1
Escherichia coli [4] = assay: Antibacterial activity against Escherichia coli 08-21 after 18 to 24 hrs by twofold serial dilution method; how it was run: as §1
Staphylococcus aureus [5] = assay: Antibacterial activity against methicillin-resistant Staphylococcus aureus 08-1 after 18 to 24 hrs by twofold serial dilution method
How it was run: (§2)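 Standard twofold serial agar dilution method on agar media for MIC determination. Screened against representative Gram-positive and Gram-negative strains. Levofloxacin and GMFX served as control drugs.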

[6] = tested on: Staphylococcus epidermidis; assay: Antibacterial activity against methicillin-resistant Staphylococcus epidermidis 09-2 after 18 to 24 hrs by twofold serial dilution method; how it was run: as §2
Pseudomonas aeruginosa [7] = assay: Antibacterial activity against Pseudomonas aeruginosa 09-32 after 18 to 24 hrs by twofold serial dilution method; how it was run: as §1
Streptococcus pneumoniae [8] = assay: Antibacterial activity against Streptococcus pneumoniae 08-2 after 18 to 24 hrs by twofold serial dilution method; how it was run: as §1
Klebsiella pneumoniae [9] = assay: Antibacterial activity against Klebsiella pneumoniae 09-23 after 18 to 24 hrs by twofold serial dilution method; how it was run: as §1
[10] = tested on: Staphylococcus epidermidis; assay: Antibacterial activity against methicillin-sensitive Staphylococcus epidermidis 09-6 after 18 to 24 hrs by twofold serial dilution method; how it was run: as §2
Enterococcus faecium [11] = assay: Antibacterial activity against Enterococcus faecium 08-7 after 18 to 24 hrs by twofold serial dilution method; how it was run: as §1
Pseudomonas aeruginosa [12] = assay: Antibacterial activity against Pseudomonas aeruginosa 09-34 after 18 to 24 hrs by twofold serial dilution method; how it was run: as §1
[13] = tested on: Staphylococcus epidermidis; assay: Antibacterial activity against methicillin-resistant Staphylococcus epidermidis 09-4 after 18 to 24 hrs by twofold serial dilution method; how it was run: as §2
Enterococcus faecalis [14] = assay: Antibacterial activity against Enterococcus faecalis 08-10 after 18 to 24 hrs by twofold serial dilution method; how it was run: as §1
[15] = tested on: Staphylococcus epidermidis; assay: Antibacterial activity against methicillin-resistant Staphylococcus epidermidis 09-3 after 18 to 24 hrs by twofold serial dilution method; how it was run: as §2
Pseudomonas aeruginosa [16] = assay: Antibacterial activity against Pseudomonas aeruginosa 09-33 after 18 to 24 hrs by twofold serial dilution method; how it was run: as §1
Klebsiella pneumoniae [17] = assay: Antibacterial activity against Klebsiella pneumoniae 09-22 after 18 to 24 hrs by twofold serial dilution method; how it was run: as §1
Escherichia coli [18] = assay: Antibacterial activity against Escherichia coli ATCC 25922 after 18 to 24 hrs by twofold serial dilution method; how it was run: as §1
Escherichia coli [19] = assay: Antibacterial activity against Escherichia coli 08-22 after 18 to 24 hrs by twofold serial dilution method; how it was run: as §1
Staphylococcus aureus [20] = assay: Antibacterial activity against Staphylococcus aureus ATCC […] after 18 to 24 hrs by twofold serial dilution method; how it was run: as §1
Enterococcus faecalis [21] = assay: Antibacterial activity against Enterococcus faecalis 08-12 after 18 to 24 hrs by twofold serial dilution method; how it was run: as §1
[22] = tested on: Staphylococcus epidermidis; assay: Antibacterial activity against methicillin-sensitive Staphylococcus epidermidis 09-3 after 18 to 24 hrs by twofold serial dilution method; how it was run: as §2
Enterococcus faecium [23] = assay: Antibacterial activity against Enterococcus faecium 08-2 after 18 to 24 hrs by twofold serial dilution method; how it was run: as §1
Staphylococcus aureus [24] = assay: Antibacterial activity against methicillin-sensitive Staphylococcus aureus 08-2 after 18 to 24 hrs by twofold serial dilution method; how it was run: as §2
Streptococcus pneumoniae [25] = assay: Antibacterial activity against Streptococcus pneumoniae 08-4 after 18 to 24 hrs by twofold serial dilution method; how it was run: as §1

SMILES	MIC (Klebsiella pneumoniae [1])	MIC (Pseudomonas aeruginosa [2])	MIC (Pseudomonas aeruginosa [3])	MIC (Escherichia coli [4])	MIC (Staphylococcus aureus [5])	MIC [6]	MIC (Pseudomonas aeruginosa [7])	MIC (Streptococcus pneumoniae [8])	MIC (Klebsiella pneumoniae [9])	MIC [10]	MIC (Enterococcus faecium [11])	MIC (Pseudomonas aeruginosa [12])	MIC [13]	MIC (Enterococcus faecalis [14])	MIC [15]	MIC (Pseudomonas aeruginosa [16])	MIC (Klebsiella pneumoniae [17])	MIC (Escherichia coli [18])	MIC (Escherichia coli [19])	MIC (Staphylococcus aureus [20])	also measured
CCO/N=C1\CN(c2c(F)cc3c(=O)c(C(=O)O)cn(C4CC4)c3c2OC)CC1/C(N)=N\OCC (stereo not given)	64 µg/mL (≈ 131 µM)	16 µg/mL (≈ 32.7 µM)	64 µg/mL (≈ 131 µM)	64 µg/mL (≈ 131 µM)	64 µg/mL (≈ 131 µM)	0.5 µg/mL (≈ 1.02 µM)	64 µg/mL (≈ 131 µM)	64 µg/mL (≈ 131 µM)	64 µg/mL (≈ 131 µM)	0.5 µg/mL (≈ 1.02 µM)	64 µg/mL (≈ 131 µM)	64 µg/mL (≈ 131 µM)	1 µg/mL (≈ 2.04 µM)	64 µg/mL (≈ 131 µM)	1 µg/mL (≈ 2.04 µM)	64 µg/mL (≈ 131 µM)	32 µg/mL (≈ 65.4 µM)	16 µg/mL (≈ 32.7 µM)	64 µg/mL (≈ 131 µM)	0.5 µg/mL (≈ 1.02 µM)	MIC (Enterococcus faecalis [21]): 64 µg/mL (≈ 131 µM); MIC [22]: 0.5 µg/mL (≈ 1.02 µM); MIC (Enterococcus faecium [23]): 64 µg/mL (≈ 131 µM); MIC (Staphylococcus aureus [24]): 64 µg/mL (≈ 131 µM); MIC (Streptococcus pneumoniae [25]): 1 µg/mL (≈ 2.04 µM)
CO/N=C1\CN(c2c(F)cc3c(=O)c(C(=O)O)cn4c3c2OC[C@@H]4C)CC1/C(N)=N\OC (stereo not given in full)	> 128 µg/mL	4 µg/mL (≈ 8.94 µM)	8 µg/mL (≈ 17.9 µM)	> 128 µg/mL	0.25 µg/mL (≈ 0.559 µM)	0.25 µg/mL (≈ 0.559 µM)	8 µg/mL (≈ 17.9 µM)	16 µg/mL (≈ 35.8 µM)	> 128 µg/mL	0.25 µg/mL (≈ 0.559 µM)	128 µg/mL (≈ 286 µM)	> 128 µg/mL	0.25 µg/mL (≈ 0.559 µM)	> 128 µg/mL	0.25 µg/mL (≈ 0.559 µM)	> 128 µg/mL	0.5 µg/mL (≈ 1.12 µM)	128 µg/mL (≈ 286 µM)	> 128 µg/mL	0.125 µg/mL (≈ 0.279 µM)	MIC (Enterococcus faecalis [21]): > 128 µg/mL; MIC [22]: 0.25 µg/mL (≈ 0.559 µM); MIC (Enterococcus faecium [23]): 128 µg/mL (≈ 286 µM); MIC (Staphylococcus aureus [24]): 0.25 µg/mL (≈ 0.559 µM); MIC (Streptococcus pneumoniae [25]): 0.25 µg/mL (≈ 0.559 µM)
CO/N=C1\CN(c2nc3c(cc2F)c(=O)c(C(=O)O)cn3C2CC2)CC1/C(N)=N\OC (stereo not given)	> 128 µg/mL	64 µg/mL (≈ 148 µM)	64 µg/mL (≈ 148 µM)	> 128 µg/mL	0.25 µg/mL (≈ 0.578 µM)	1 µg/mL (≈ 2.31 µM)	128 µg/mL (≈ 296 µM)	> 128 µg/mL	> 128 µg/mL	0.25 µg/mL (≈ 0.578 µM)	> 128 µg/mL	> 128 µg/mL	0.25 µg/mL (≈ 0.578 µM)	> 128 µg/mL	0.25 µg/mL (≈ 0.578 µM)	> 128 µg/mL	1 µg/mL (≈ 2.31 µM)	128 µg/mL (≈ 296 µM)	> 128 µg/mL	0.25 µg/mL (≈ 0.578 µM)	MIC (Enterococcus faecalis [21]): > 128 µg/mL; MIC [22]: 0.25 µg/mL (≈ 0.578 µM); MIC (Enterococcus faecium [23]): > 128 µg/mL; MIC (Staphylococcus aureus [24]): 1 µg/mL (≈ 2.31 µM); MIC (Streptococcus pneumoniae [25]): 1 µg/mL (≈ 2.31 µM)
CCO/N=C1\CN(c2c(F)cc3c(=O)c(C(=O)O)cn(CCF)c3c2F)CC1/C(N)=N\OC (stereo not given)	> 128 µg/mL	> 128 µg/mL	> 128 µg/mL	> 128 µg/mL	4 µg/mL (≈ 8.52 µM)	> 128 µg/mL	> 128 µg/mL	> 128 µg/mL	> 128 µg/mL	0.25 µg/mL (≈ 0.533 µM)	> 128 µg/mL	> 128 µg/mL	0.125 µg/mL (≈ 0.266 µM)	> 128 µg/mL	0.25 µg/mL (≈ 0.533 µM)	> 128 µg/mL	> 128 µg/mL	> 128 µg/mL	> 128 µg/mL	2 µg/mL (≈ 4.26 µM)	MIC (Enterococcus faecalis [21]): > 128 µg/mL; MIC [22]: 0.25 µg/mL (≈ 0.533 µM); MIC (Enterococcus faecium [23]): > 128 µg/mL; MIC (Staphylococcus aureus [24]): > 128 µg/mL; MIC (Streptococcus pneumoniae [25]): > 128 µg/mL
CO/N=C1\CN(c2c(F)cc3c(=O)c(C(=O)O)cn(C4CC4)c3c2OC(F)F)CC1/C(N)=N\O (stereo not given)	> 128 µg/mL	128 µg/mL (≈ 265 µM)	> 128 µg/mL	> 128 µg/mL	0.125 µg/mL (≈ 0.259 µM)	4 µg/mL (≈ 8.27 µM)	> 128 µg/mL	4 µg/mL (≈ 8.27 µM)	> 128 µg/mL	0.25 µg/mL (≈ 0.517 µM)	> 128 µg/mL	> 128 µg/mL	0.5 µg/mL (≈ 1.03 µM)	> 128 µg/mL	0.25 µg/mL (≈ 0.517 µM)	> 128 µg/mL	64 µg/mL (≈ 132 µM)	128 µg/mL (≈ 265 µM)	> 128 µg/mL	0.125 µg/mL (≈ 0.259 µM)	MIC (Enterococcus faecalis [21]): > 128 µg/mL; MIC [22]: 0.25 µg/mL (≈ 0.517 µM); MIC (Enterococcus faecium [23]): > 128 µg/mL; MIC (Staphylococcus aureus [24]): 0.25 µg/mL (≈ 0.517 µM); MIC (Streptococcus pneumoniae [25]): 4 µg/mL (≈ 8.27 µM)
